Sampled rows, rich in hits. Any-hit rate of the full collection: about 5.4%.
tolC growth inh = blocks growth of E. coli BW25113 tolC mutant. OD615. growth inhibition, % at 10 µM (by protocol). 65,000 compounds, 2.2% hits. AID 573;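 active = growth inhibition at or above a cutoff equal to the mean over every tested compound plus 3 SD, cut at about 60% in these data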;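 note: growth measured after 20 h incubation at 37 °C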
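Test system – E. coli BW25113 ΔtolC::kan, tolC deletion mutant strain · Detection – OD at 615 nm · Buffer or medium – LB with kanamycin 50 µg/mL · Times – 20 h compound exposure of bacteria at 37 °C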
PLAP activator = activates human placental alkaline phosphatase; P05187; 96,000 compounds, 1.2% hits; activation fold at 20 µM; purified PLAP enzyme, luminescent substrate read-out; hits give high values; in the data active = activation fold above about 2
PostGolgi yeast = growth inhibition of a yeast mutant, post-Golgi transport screen; post-Golgi transport phenotypic cell assay; inhibition, % at 10 µM; 98,000 compounds, 0.9% hits;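 note: yeast cells grown in 1536-well plates; yeast grown about 18 h at 30C before absorbance read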
PostGolgi ctrl = growth of the yeast control strain, post-Golgi counter-screen; efflux-deficient yeast background strain, growth absorbance A615, 16 h; inhibition, % at 10 µM; 98,000 compounds, 5% hits; AID 738
HePTP inh = human HePTP phosphatase inhibition. 110,000 compounds, 0.64% hits. P35236. inhibition, % at 20 µM. recombinant HePTP phosphatase activity, OD absorbance; in the data active = inhibition above about 50%;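 note: plate controls were vehicle for no effect and reference inhibitor for full effect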
Target sequence (P35236 whole entry, looked up): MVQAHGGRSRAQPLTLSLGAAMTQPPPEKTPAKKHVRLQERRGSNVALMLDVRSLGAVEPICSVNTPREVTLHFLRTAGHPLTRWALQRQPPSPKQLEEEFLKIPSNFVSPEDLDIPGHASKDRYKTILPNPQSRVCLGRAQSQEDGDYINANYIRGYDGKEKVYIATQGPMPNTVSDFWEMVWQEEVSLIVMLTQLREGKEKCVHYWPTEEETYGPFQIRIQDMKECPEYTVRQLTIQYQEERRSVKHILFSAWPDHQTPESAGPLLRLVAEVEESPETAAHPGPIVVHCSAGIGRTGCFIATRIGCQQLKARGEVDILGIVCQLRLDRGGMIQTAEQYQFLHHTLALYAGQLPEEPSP
E coli WT exp = blocks growth of wild type E. coli BW25113; OD600 absorbance; 98,000 compounds, 0.15% hits; growth inhibition, % at 100 µM; AID 710;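 active = growth inhibition above about 50% at one test dose, limit read from the data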;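 note: growth measured after 20 h incubation at 37 °C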
Numbers without * were called inactive. Cut-off read from the data, not from the text of the source, unless noted: active = inhibition above about 30%; inactive = the rest.

How did CC(Sc1nnc(Cc2cccs2)n1C1CCCCC1)C(=O)N1CCc2ccccc21 (stereo not given) do in these assays?
PLAP activator: 1.7; PostGolgi yeast: -3; PostGolgi ctrl: 34*; E coli WT exp: -4

What do the screens show for `Cc1cc(S(=O)(=O)Nc2ccc3ccccc3c2)c(C)s1`?
PLAP activator: 1; PostGolgi yeast: -11; PostGolgi ctrl: 78*; E coli WT exp: -8

Results for Cn1ccc(C(=O)N/N=C/c2cccc(OCc3ccccc3)c2)n1 ?
HePTP inh: -14

What do the screens show for `CCc1ccccc1N(CC(=O)Nc1ccc(OC)cc1OC)S(C)(=O)=O`?
HePTP inh: -9

What do the screens show for `C=CCN1C(=O)/C(=C\c2cc(Br)cc(Cl)c2O)C(=O)NC1=S`?
HePTP inh: -3

What do the screens show for `Cc1ccc(SCCNS(=O)(=O)c2ccc(F)cc2)cc1`?
tolC growth inh: 10; PLAP activator: 0.5; PostGolgi yeast: -4; PostGolgi ctrl: 48*; HePTP inh: -5; E coli WT exp: -6

Results for O=C(CN1CCN(Cc2ccccc2F)C1=O)NCc1ccco1 ?
PLAP activator: 2*; PostGolgi yeast: -7; PostGolgi ctrl: 0; E coli WT exp: 5

How did O=S(=O)(c1ccc2nc(Cc3ccccc3)[nH]c2c1)N1CCOCC1 do in these assays?
tolC growth inh: 13; PLAP activator: 2.2*; PostGolgi yeast: -7; PostGolgi ctrl: 14; HePTP inh: -6; E coli WT exp: 2

Results for CCOC(=O)CSc1nc(N)c(C#N)c(-c2cccs2)c1C#N ?
tolC growth inh: -1; PLAP activator: 1; PostGolgi yeast: -1; PostGolgi ctrl: 7; HePTP inh: 2; E coli WT exp: -3

What do the screens show for `Brc1ccccc1OCCCn1ccnc1`?
HePTP inh: 3

How did CC(C)COc1ccc(-c2nnc(-c3ccco3)o2)cc1 do in these assays?
tolC growth inh: 61*; PLAP activator: 1.2; PostGolgi yeast: 1; PostGolgi ctrl: 13; HePTP inh: 5; E coli WT exp: -17

What do the screens show for `CCCOc1ccc(C(=O)NCc2cccnc2)cc1`?
tolC growth inh: -6; PLAP activator: 1; PostGolgi yeast: 6; PostGolgi ctrl: 32*; HePTP inh: -9; E coli WT exp: -1

What do the screens show for `COc1ccc(CN2CCN(C3CCCCC3)CC2)c(OC)c1OC`?
HePTP inh: -5

What do the screens show for `CC(NC(=O)C12CC3(C)CC(C)(CC(C)(C3)C1)C2)C(=O)Nc1ccc(F)cc1F` (stereo not given)?
HePTP inh: -14

How did Cc1ccc(NC(=O)c2ccccc2)s1 do in these assays?
tolC growth inh: 55; PLAP activator: 0.9; PostGolgi yeast: -2; PostGolgi ctrl: 4; HePTP inh: -9; E coli WT exp: 77*

How did CS(=O)(=O)N(CC(=O)Nc1ccccc1Sc1ccccc1)c1ccc(F)cc1 do in these assays?
PLAP activator: 1.1; PostGolgi yeast: -2; PostGolgi ctrl: 54*; E coli WT exp: -18

Results for COc1ccc2c(=O)c3c(=O)n(Cc4ccco4)c(-c4cc(OC)c(OC)c(OC)c4)nc3oc2c1 ?
tolC growth inh: -10; HePTP inh: -3

How did O=C(CSCC(=O)OCn1nnc2ccccc2c1=O)Nc1ccc(Cl)cc1 do in these assays?
tolC growth inh: -7; PLAP activator: 0.9; PostGolgi yeast: 0; PostGolgi ctrl: 32*; E coli WT exp: 3

What do the screens show for `CN(C)CCCNC(=O)/C=C/c1ccc(C(C)(C)C)cc1`?
HePTP inh: -8

What do the screens show for `O=S(=O)(c1ccc2nc(Cc3cccc(C(F)(F)F)c3)[nH]c2c1)N1CCOCC1`?
tolC growth inh: 12; PLAP activator: 1; PostGolgi yeast: -1; PostGolgi ctrl: 3; HePTP inh: 10; E coli WT exp: -3

What do the screens show for `COc1ccc(/C=C2\NC(=S)N(c3ccccc3)C2=O)cc1OC`?
HePTP inh: -15

What do the screens show for `Cc1onc(-c2ccccc2Cl)c1C(=O)Nc1nc2c(s1)CCCC2`?
PLAP activator: 1.1; PostGolgi yeast: 4; PostGolgi ctrl: 43*; E coli WT exp: -7

How did COC(=O)c1ccc(N2C(=O)C3C4C=CC(C4=C(c4ccccc4)c4ccccc4)C3C2=O)cc1 (stereo not given) do in these assays?
HePTP inh: -2

Source: PubChem
